{"source": "ChEMBL document CHEMBL4321877", "about": "“Development of Novel N-hydroxypyridone Derivatives as Potential Anti-Ischemic Stroke Agents” (J Med Chem, 2020)", "key": {"SH-SY5Y [1]": {"system": "SH-SY5Y", "experiment": "Cytotoxicity against human SH-SY5Y cells assessed as reduction in cell viability measured after 24 hrs by MTT assay", "assay_type": "cell-based", "method_in_brief": "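SH-SY5Y cells (1:1 MEM/F12, 10% FBS) seeded 3 × 10^4 cells/well, grown 24 h, then exposed without insult for 24 h to 1.56–100 µM or to 1 and 10 µM (DMSO stock diluted in medium). MTT read at 490 nm; viability as % of untreated control.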"}, "[2]": {"target": "Voltage-gated inwardly rectifying potassium channel KCNH2 (Homo sapiens, UniProt Q12809)", "sequence (Q12809 whole entry)": "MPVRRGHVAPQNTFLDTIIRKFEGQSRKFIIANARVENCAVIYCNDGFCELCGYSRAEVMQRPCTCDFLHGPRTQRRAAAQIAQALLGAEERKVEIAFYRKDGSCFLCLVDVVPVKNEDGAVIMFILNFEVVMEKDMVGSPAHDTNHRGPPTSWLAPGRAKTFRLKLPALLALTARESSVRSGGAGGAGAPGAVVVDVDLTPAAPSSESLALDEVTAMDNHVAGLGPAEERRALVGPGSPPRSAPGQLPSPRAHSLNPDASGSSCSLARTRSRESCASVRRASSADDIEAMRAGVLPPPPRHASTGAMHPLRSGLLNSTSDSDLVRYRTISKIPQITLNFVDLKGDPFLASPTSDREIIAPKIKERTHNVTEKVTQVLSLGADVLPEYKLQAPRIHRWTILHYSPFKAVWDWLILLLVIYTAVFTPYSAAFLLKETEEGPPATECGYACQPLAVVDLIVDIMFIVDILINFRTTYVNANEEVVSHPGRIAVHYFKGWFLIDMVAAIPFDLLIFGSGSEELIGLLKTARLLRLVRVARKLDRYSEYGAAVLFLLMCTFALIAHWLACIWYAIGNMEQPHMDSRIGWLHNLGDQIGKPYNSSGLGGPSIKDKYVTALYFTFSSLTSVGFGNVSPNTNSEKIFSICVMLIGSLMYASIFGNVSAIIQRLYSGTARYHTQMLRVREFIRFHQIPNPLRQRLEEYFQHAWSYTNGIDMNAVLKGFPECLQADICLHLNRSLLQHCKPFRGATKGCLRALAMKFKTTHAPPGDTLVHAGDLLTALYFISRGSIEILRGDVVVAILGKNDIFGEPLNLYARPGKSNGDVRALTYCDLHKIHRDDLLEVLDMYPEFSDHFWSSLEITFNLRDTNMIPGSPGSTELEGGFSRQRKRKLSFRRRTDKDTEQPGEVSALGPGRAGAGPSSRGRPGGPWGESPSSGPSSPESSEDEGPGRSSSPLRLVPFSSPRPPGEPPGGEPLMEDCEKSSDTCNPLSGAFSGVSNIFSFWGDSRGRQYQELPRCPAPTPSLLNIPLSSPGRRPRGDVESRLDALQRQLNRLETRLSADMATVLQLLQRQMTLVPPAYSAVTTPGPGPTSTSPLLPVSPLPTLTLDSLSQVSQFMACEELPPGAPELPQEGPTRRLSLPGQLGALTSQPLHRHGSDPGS", "experiment": "Inhibition of human ERG stably expressed in CHO cells at -80 mV by automated Qpatch electrophysiological assay", "assay_type": "cell-based"}, "Rattus norvegicus [3]": {"system": "Rattus norvegicus", "experiment": "Neuroprotective activity in Sprague-Dawley rat model of middle cerebral artery occlusion-induced ischemia-reperfusion injury assessed as infarction volume at 3 mg/kg, iv by TTC staining based assay (reference value: 39%)", "assay_type": "functional", "method_in_brief": "(§1)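 Male Sprague-Dawley rats under chloral hydrate (400 mg/kg, i.p.); nylon monofilament through the left internal carotid artery occluded the MCA origin for 2 h, then was withdrawn for reperfusion. Drug in 0.9% saline was injected via the tail vein immediately after reperfusion. After 24 h, 2 mm coronal sections were stained with 1% TTC at 37 °C for 15 min and fixed in 4% paraformaldehyde. Infarct % = (normal hemisphere − non-infarcted ischemic hemisphere)/normal hemisphere ×100. n=15-18, mean ± SEM.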"}, "[4]": {"experiment": "Half life in mouse liver microsomes at 1 uM in presence of NADPH by LC-MS/MS analysis", "assay_type": "ADME, Microsome"}, "SH-SY5Y [5]": {"system": "SH-SY5Y", "experiment": "Neuroprotective activity against H2O2-induced cell death in human SH-SY5Y cells assessed as cell viability at 1 to 4 uM preincubated for 2 hrs followed by H2O2-challenge by MTT assay (reference value: 45.73%)", "assay_type": "functional"}, "MRC5": {"system": "MRC5", "experiment": "Cytotoxicity against human MRC5 cells assessed as reduction in cell viability measured after 72 hrs by CCK8 assay", "assay_type": "cell-based", "conditions": "MRC5, 72 h", "method_in_brief": "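MRC-5 cells grown in MEM with 10% FBS, NEAA, 5% CO2 at 37 °C; seeded 7000 cells/well, treated at several concentrations for 72 h. Viability by CCK-8 absorbance at 450 nm, expressed as % of vehicle-treated cells; IC50 reported as mean ± SD.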"}, "[6]": {"experiment": "Solubility of the compound in […] incubated for 24 hrs by HPLC analysis", "assay_type": "physicochemical"}, "Rattus norvegicus [7]": {"system": "Rattus norvegicus", "experiment": "Neuroprotective activity in iv dosed Sprague-Dawley rat model of middle cerebral artery occlusion-induced ischemia-reperfusion injury assessed as concentration required to reduce infarction volume to < 26% by TTC staining based assay", "assay_type": "functional", "method_in_brief": "as §1"}, "SH-SY5Y [8]": {"system": "SH-SY5Y", "experiment": "(§2) Neuroprotective activity against oxygen-glucose deprivation-induced apoptosis in human SH-SY5Y cells assessed as necrotic cells at 4 uM preincubated for 2 hrs followed by OGD-challenge and measured after 24 hrs by Annexin V-FITC/propidium iodide staining-based flow cytometric method (reference value: 6.46%)", "assay_type": "functional"}, "HT-22": {"system": "HT-22", "experiment": "Neuroprotective activity against glutamate-induced cell death in mouse HT22 cells assessed as increase in cell viability up to 4 uM preincubated for 2 hrs followed by glutamate-challenge and measured after 24 hrs by MTT assay", "assay_type": "functional, cell-based", "method_in_brief": "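HT22 mouse hippocampal cells (DMEM, 10% FBS) seeded 5×10^4 cells/ml and grown 12 h. Compound added for 2 h, then 10 mM L-glutamic acid hydrochloride for 24 h. Viability by MTT at 490 nm as % of control; mean ± SD, n = 3.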"}, "SH-SY5Y [9]": {"system": "SH-SY5Y", "experiment": "Neuroprotective activity against oxygen-glucose deprivation-induced morphological changes in human SH-SY5Y cells assessed as suppression of cell shrinkage […] and measured after 24 hrs by microscopic analysis", "assay_type": "functional, cell-based"}, "SH-SY5Y [10]": {"system": "SH-SY5Y", "experiment": "Neuroprotective activity against oxygen-glucose deprivation-induced morphological changes in human SH-SY5Y cells assessed as increase in cell number added immediately before OGD-challenge and measured after 24 hrs by microscopic analysis"}, "SH-SY5Y [11]": {"system": "SH-SY5Y", "experiment": "as §2, with “late apoptotic” for “necrotic”, “28.2%)” for “6.46%)”", "assay_type": "functional"}, "Rattus norvegicus [12]": {"system": "Rattus norvegicus", "experiment": "Neuroprotective activity in Sprague-Dawley rat model of middle cerebral artery occlusion-induced ischemia-reperfusion injury assessed as reduction in disease severity score at 1 mg/kg, iv measured 24 hrs post-reperfusion", "assay_type": "functional, organism-based", "method_in_brief": "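Male Sprague-Dawley rats anesthetized with chloral hydrate (400 mg/kg i.p.); left MCA occluded by intraluminal nylon suture for 2 h, then withdrawn. Compound in 0.9% saline given by tail vein immediately after reperfusion; body temperature held at 37.0 ± 0.5 °C. mNSS scored 24 h later; n = 15–18, mean ± SEM.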"}, "SH-SY5Y [13]": {"system": "SH-SY5Y", "experiment": "Neuroprotective activity against oxygen-glucose deprivation-induced morphological changes in human SH-SY5Y cells assessed as suppression of bright cell body appearance preincubated for 2 hrs followed by OGD-challenge and measured after 24 hrs by microscopic analysis", "assay_type": "functional, cell-based", "method_in_brief": "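SH-SY5Y cells treated immediately before 2 h OGD (glucose/serum-free, hypoxia chamber, 37 °C), then reoxygenated; morphology (neurites, cell body, cell number) inspected by light microscopy 24 h after insult.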"}, "SH-SY5Y [14]": {"system": "SH-SY5Y", "experiment": "as §2, with “viable” for “necrotic”, “48.2%)” for “6.46%)”", "assay_type": "functional", "conditions": "read-out: Activity"}, "SH-SY5Y [15]": {"system": "SH-SY5Y", "experiment": "Neuroprotective activity against oxygen-glucose deprivation-induced morphological changes in human SH-SY5Y cells assessed as suppression of neurite disappearance […] and measured after 24 hrs by microscopic analysis", "assay_type": "functional, cell-based"}, "SH-SY5Y [16]": {"system": "SH-SY5Y", "experiment": "as §2, with “early apoptotic” for “necrotic”, “17.1%)” for “6.46%)”", "assay_type": "functional"}, "Rattus norvegicus [17]": {"system": "Rattus norvegicus", "experiment": "Neuroprotective activity in Sprague-Dawley rat model of middle cerebral artery occlusion-induced ischemia-reperfusion injury assessed as infarction volume at 0.3 mg/kg, iv by TTC staining based assay (reference value: 39%)", "assay_type": "functional", "method_in_brief": "as §1"}, "Rattus norvegicus [18]": {"system": "Rattus norvegicus", "experiment": "Neuroprotective activity in Sprague-Dawley rat model of middle cerebral artery occlusion-induced ischemia-reperfusion injury assessed as infarction volume at 1 mg/kg, iv by TTC staining based assay (reference value: 39%)", "assay_type": "functional", "method_in_brief": "as §1"}}, "note": "The source made the active and inactive calls. The calls are words filed in the database; no cut-off is given here."}
{"smiles": "Cc1cc(C2CCCCC2)n(O)c(=O)c1.NCCO", "note": "[CICLOPIROX OLAMINE]", "values": [{"measurement": "IC50", "setting": "SH-SY5Y [1]", "result": "> 100", "unit": "µM"}, {"measurement": "IC50", "setting": "[2]", "result": "> 40", "unit": "µM"}, {"measurement": "Activity", "setting": "Rattus norvegicus [3]", "result": 26, "unit": "%"}, {"measurement": "half-life at 1 µM", "setting": "[4]", "result": 0.886, "unit": "h"}, {"measurement": "Activity", "setting": "SH-SY5Y [5]", "result": "<=80%"}, {"measurement": "IC50", "setting": "MRC5", "result": 23.5, "unit": "µM"}, {"measurement": "solubility", "setting": "[6]; buffer, 24 h", "result": 6.82, "unit": "mg/mL"}, {"measurement": "Activity", "setting": "Rattus norvegicus [7]", "result": 3, "unit": "mg/kg"}]}
{"smiles": "Cc1cc([C@@H]2C[C@@H]3CC[C@H]2C3)n(O)c(=O)c1.NCCO", "values": [{"measurement": "Activity", "setting": "SH-SY5Y [8]", "result": 4.87, "unit": "%"}, {"measurement": "Activity", "setting": "HT-22", "result": "Active"}, {"measurement": "Activity", "setting": "SH-SY5Y [9]", "result": "Active"}, {"measurement": "IC50", "setting": "SH-SY5Y [1]", "result": "> 100", "unit": "µM"}, {"measurement": "IC50", "setting": "[2]", "result": "> 40", "unit": "µM"}, {"measurement": "Activity", "setting": "SH-SY5Y [10]", "result": "Active"}, {"measurement": "Activity", "setting": "SH-SY5Y [11]", "result": 16, "unit": "%"}, {"measurement": "Activity", "setting": "Rattus norvegicus [12]", "result": "Active"}, {"measurement": "half-life at 1 µM", "setting": "[4]", "result": 1.53, "unit": "h"}, {"measurement": "Activity", "setting": "SH-SY5Y [13]", "result": "Active"}, {"measurement": "viability at 4 µM", "setting": "SH-SY5Y [14]", "result": 69.8, "unit": "%"}, {"measurement": "Activity", "setting": "SH-SY5Y [5]", "result": "<=80%"}, {"measurement": "Activity", "setting": "SH-SY5Y [15]", "result": "Active"}, {"measurement": "IC50", "setting": "MRC5", "result": 23.6, "unit": "µM"}, {"measurement": "Activity", "setting": "SH-SY5Y [16]", "result": 9.36, "unit": "%"}, {"measurement": "solubility at 24 h", "setting": "[6]", "result": 10.9, "unit": "mg/mL"}, {"measurement": "Activity", "setting": "Rattus norvegicus [17]", "result": 25, "unit": "%"}, {"measurement": "Activity", "setting": "Rattus norvegicus [18]", "result": 23, "unit": "%"}, {"measurement": "Activity", "setting": "Rattus norvegicus [7]", "result": 0.3, "unit": "mg/kg"}]}
